Source: ChEMBL document CHEMBL4622949, “A chalcone derivative binds a putative allosteric site of YopH: Inhibition of a virulence factor of Yersinia” (Bioorg Med Chem Lett, 2020)

Assays:
[1] = target: T1, Tyrosine-protein phosphatase non-receptor type 22 (Homo sapiens, UniProt Q9Y2R2); assay: Inhibition of LYP (unknown origin) at 25 uM using pNPP as substrate relative to control
T1 sequence (Q9Y2R2 whole entry): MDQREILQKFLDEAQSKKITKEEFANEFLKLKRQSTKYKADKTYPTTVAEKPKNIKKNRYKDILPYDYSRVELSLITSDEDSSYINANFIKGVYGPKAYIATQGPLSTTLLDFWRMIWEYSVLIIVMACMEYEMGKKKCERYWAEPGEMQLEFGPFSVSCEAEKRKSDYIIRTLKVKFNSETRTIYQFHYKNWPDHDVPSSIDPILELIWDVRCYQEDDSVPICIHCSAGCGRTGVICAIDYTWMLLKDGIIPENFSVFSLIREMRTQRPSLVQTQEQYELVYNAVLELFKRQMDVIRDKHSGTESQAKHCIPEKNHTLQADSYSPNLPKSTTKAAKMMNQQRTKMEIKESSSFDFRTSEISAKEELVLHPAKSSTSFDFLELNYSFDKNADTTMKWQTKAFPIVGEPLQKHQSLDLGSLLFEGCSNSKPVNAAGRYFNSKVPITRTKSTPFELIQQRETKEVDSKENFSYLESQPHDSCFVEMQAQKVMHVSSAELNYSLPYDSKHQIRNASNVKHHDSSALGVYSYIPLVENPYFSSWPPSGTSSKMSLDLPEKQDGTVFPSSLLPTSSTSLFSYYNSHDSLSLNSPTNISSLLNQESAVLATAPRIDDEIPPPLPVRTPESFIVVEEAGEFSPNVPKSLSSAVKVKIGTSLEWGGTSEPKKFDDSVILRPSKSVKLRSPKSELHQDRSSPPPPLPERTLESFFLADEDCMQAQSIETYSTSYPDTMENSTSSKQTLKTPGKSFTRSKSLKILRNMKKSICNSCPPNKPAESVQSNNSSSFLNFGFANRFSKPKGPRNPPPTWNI

[2] = target: Tyrosine-protein phosphatase YopH (Yersinia enterocolitica) (UniProt P15273); assay: Irreversible inhibition of Yersinia enterocolitica YopH assessed as enzyme recovery activity by dilution assay relative to control; design: scale not given: the % may be the effect or the level left
How it was run: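 Reversibility tested by preincubation and dilution: enzyme preincubated with inhibitor, then diluted, and recovered phosphatase activity expressed as a percentage of control.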

[3] = target: T2, Tyrosine-protein phosphatase YopH (Yersinia enterocolitica, UniProt P15273); assay: Inhibition of recombinant Yersinia enterocolitica YopH assessed as reduction in conversion of pNPP to nitrophenol and inorganic phosphate using pNPP as substrate by microplate reader assay
How it was run: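 Recombinant YopH phosphatase activity was measured in vitro. Values are the average of individual means ± SD from three independent experiments.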

[4] = target: T2, Tyrosine-protein phosphatase YopH; assay: Non-competitive mixed inhibition of Yersinia enterocolitica YopH assessed as inhibition constant
How it was run: (§1)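 Kinetic parameters were derived from Michaelis–Menten plots of YopH activity with and without inhibitor. Ki and α were obtained from a non-competitive mixed-inhibition analysis. Results are means ± SD of three independent experiments.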

[5] = target: T2, Tyrosine-protein phosphatase YopH; assay: Non-competitive mixed inhibition of Yersinia enterocolitica YopH assessed as inhibition constant for enzyme-substrate complex; how it was run: as §1

T2 sequence (P15273 whole entry): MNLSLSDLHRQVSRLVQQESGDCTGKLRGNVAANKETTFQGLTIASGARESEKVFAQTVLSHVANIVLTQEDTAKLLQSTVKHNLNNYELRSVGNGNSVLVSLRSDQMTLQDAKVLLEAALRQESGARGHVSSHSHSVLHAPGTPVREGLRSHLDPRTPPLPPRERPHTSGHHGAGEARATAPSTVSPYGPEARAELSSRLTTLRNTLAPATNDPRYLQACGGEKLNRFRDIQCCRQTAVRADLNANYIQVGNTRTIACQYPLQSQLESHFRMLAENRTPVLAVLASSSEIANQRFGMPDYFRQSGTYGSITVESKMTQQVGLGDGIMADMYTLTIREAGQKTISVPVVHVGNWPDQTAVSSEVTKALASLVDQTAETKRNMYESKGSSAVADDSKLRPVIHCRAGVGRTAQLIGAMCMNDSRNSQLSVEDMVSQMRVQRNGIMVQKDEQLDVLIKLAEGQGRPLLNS
Chain of Tyrosine-protein phosphatase YopH (Yersinia enterocolitica) (P15273 whole entry): as above

Row | Compound | inhibition at 25 µM [1] [%] | further results
1 | COc1cc(C(=O)/C=C/c2ccc(C(=O)O)cc2)ccc1O | 9.1 | 
2 | COc1ccc(OC)c(C(=O)/C=C/c2ccc(C(=O)O)cc2)c1 | 15.8 | 
3 | O=C(O)c1ccc(/C=C/C(=O)c2ccc(Br)cc2)cc1 | 15.7 | 
4 | O=C(O)c1ccc(/C=C/C(=O)c2ccc(F)cc2)cc1 | 11.4 | 
5 | COc1ccc(C(=O)/C=C/c2ccc(C(=O)O)cc2)cc1OC | 4.2 | 
6 | COc1cccc(C(=O)/C=C/c2ccc(C(=O)O)cc2)c1 | 6.8 | 
7 | O=C(O)c1ccc(/C=C/C(=O)c2cccc(O)c2)cc1 | 7.9 | 
8 | O=C(/C=C/c1ccc(O)c(O)c1)O[C@@H](C(=O)O)[C@@H](OC(=O)/C=C/c1ccc(O)c(O)c1)C(=O)O [CICHORIC ACID] |  | Activity [2]: 0.6%; IC50 [3]: 379 µM; Ki [4]: 68.3 µM; Ki [5]: 12.5 µM
9 | Cc1ccc(C(=O)/C=C/c2ccc(C(=O)O)cc2)cc1 | 9.5 | 
10 | O=C(O)c1ccc(/C=C/C(=O)c2cccc3ccccc23)cc1 | 10.3 | 
